Legend:
[1] = folding enthalpy; higher = less favourable; fluorescence melt of hairpins on a sequencing array, two-state fit; conditions: sodium 0.088 M
Procedure, shortened: (§1)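 Folding enthalpy and melting temperature were estimated with bootstrapped two-state fits and combined across four replicates by inverse-variance weighting, with fitted temperatures raised by 9.35 °C to match UV melts. The data were Cy3 fluorescence of library hairpins, with annealed Cy3 and quencher oligos, on a sequenced MiSeq flow cell in 50 mM Na-HEPES pH 8.0, 25 mM NaCl, imaged in 2.5 °C steps up to 60 °C and normalised to pre-quench Cy3 and control constructs.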

[2] = melting temperature; fluorescence melt of hairpins on a sequencing array, two-state fit, raised by 9.35 °C to match UV melts; conditions: sodium 0.088 M
Procedure, shortened: as §1

Sequence | folding enthalpy [1] [kcal/mol] | Tm [2] [°C]
GGAAGCGAAAGCTGGTCC ((((((....)))..))) | -11.6 | 36
GCGTTTAACGC ((((...)))) | -21.4 | 56.6
GATCAAGGGCTTGATC ((((((....)))))) | -34.6 | 46.7
GCTGCGCGAAAGCGTTGC ((..(((....)))..)) | -18.9 | 56.7
GCTCTGCGAAAGCACCGC ((..(((....)))..)) | -8.79 | 31.8
GCAGAGCGAAAGCCCCGC ((.(.((....)).).)) | -10.1 | 36.9
GATCTCTGCCGAGATC ((((((....)))))) | -37.9 | 51.3
GGTTTAACGAAAGTTACC (((..(((....)))))) | -14.6 | 29.6
GGATGACGAAAGTCGTCC (((.(((....))).))) | -38.4 | 64.5
GGCCTCGAAAGAGTCGCC ((((((....)))..))) | -23.3 | 45
GATCAATCCTTGATC ((((((...)))))) | -28.7 | 44
GTCTATCCGAAAGGAGAC (((..(((....)))))) | -16.5 | 31.8
GGCCAGGGAAACCTGACC ((.((((....)))).)) | -34.4 | 48.3
GTCGGTGGAAACGCTGAC (((.(.(....).).))) | -20 | 42.6
GGGTAGGGAAACTTACCC (((((.(....).))))) | -29.5 | 45.8
GATCCCTTTGGGGATC ((((((....)))))) | -46 | 62.8
GCTATAGGAAACCATAGC (((((.(....).))))) | -29.8 | 35.6
GCACTCGAAAGAGTTTGC ((((((....)))..))) | -17.5 | 35.9
GCTTGGCGAAAGCGTAGC (((..((....))..))) | -16.2 | 39.6
GGGTACGAAAGTAGCCCC ((((((....)))..))) | -14.5 | 55
GCGATGCGAAAGCTGCGC (((..((....))..))) | -22.7 | 64.2
GACCCCACGAAAGTGGTC (((..(((....)))))) | -8.51 | 28.9
GAATTAGGAAACTGATTC ((((.((....)).)))) | -19.8 | 33.7

Sequence | folding enthalpy [1] [kcal/mol] | Tm [2] [°C]
GTGGAAGAAATTCCAC ((((((....)))))) | -34.8 | 51.8
GGTGGCGGAAACGCCGTC (..((((....))))..) | -10.1 | 45.1
GGCGATCGAAAGATAGCC (((.(((....))).))) | -47 | 58
GTATGGCGAAAGCCTAC (((.(((....)))))) | -13.2 | 46.6
GATCATTCCCATGATC ((((((....)))))) | -42.6 | 46.8
GCCCTTACGAAAGTAGGC (((..(((....)))))) | -20.6 | 39.1
GGTGTCGAAAGACTACC ((((((....))).))) | -17.7 | 47.8
GCGGCGCGAAAGCCCAGC ((.(.((....)).).)) | -15.3 | 53
GATCTGTGGGCAGATC ((((((....)))))) | -49.7 | 54.3
GGAATGGGAAACCATTCC (((((((....))))))) | -45.1 | 60.4
GCCTGGACGAAAGTCGGC (((..(((....)))))) | -22.6 | 51.2
GCTGCACGAAAGTGGAGC (((.(((....))).))) | -34.2 | 65.6
GGTCTCCCGAAAGGGACC (((..(((....)))))) | -12.4 | 41.2
GCGGCCGCCCGC ((((....)))) | -17.1 | 63.2
GATTGCGGAAACGCAGTC ((.((((....)))).)) | -25.2 | 49.6
GGAAATGAAAATTTCC ((((((....)))))) | -29.2 | 48.8
GGCGGCGAAAGCCTTGCC ((((((....)))..))) | -19.2 | 55.1
GATCATGCAAATGATC ((((((....)))))) | -39.7 | 55.4
GCCAACGAAAGTTGGGGC ((((((....)))..))) | -15.3 | 65.4
GCCCAGCGAAAGCTGTGC ((.((((....)))).)) | -16 | 61
GGTTTCTCGAAAGAGACC (((..(((....)))))) | -18.8 | 32.6
GTACTCGGAAACGGGTAC ((((.((....)).)))) | -42.6 | 50.6
GATCTAGCTGTAGATC ((((((....)))))) | -32.8 | 39.9

Sequence | folding enthalpy [1] [kcal/mol] | Tm [2] [°C]
GTACCCGAAAGGGTCTAC ((((((....)))..))) | -10.7 | 42.2
GGTATCGAAAGATAGACC ((((((....)))..))) | -17 | 30.6
GACCGGCCGAAAGGCGTC (((..(((....)))))) | -12.5 | 38.4
GCTGAGGGAAACCTTGGC ((..(((....)))..)) | -26.6 | 38.1
GATCGAGTAGTCGATC ((((((....)))))) | -34.3 | 55.9
CGTTTCGGAAACGAACG (((.(((....)))))) | -26.3 | 44.9
GATGAGGGAAACCTTATC (((.(((....))).))) | -28.9 | 35.7
GCTTACCGAAAGGTAGC (((.(((....)))))) | -19.8 | 53
GTATGCGAAAGCATGTAC ((((((....)))..))) | -10.6 | 38
GATCTTAGCCAAGATC ((((((....)))))) | -32.2 | 43.1
GTCCACGAAAGTGCCGAC ((((((....)))..))) | -12.8 | 31.5
GACGGACGAAAGTCGGTC (((.(((....))).))) | -35.2 | 58.1
CGCCTCGGAAACGACGCG (((.(((....))).))) | -33.9 | 45.7
CTCATGAAAATGAG (((((....))))) | -21.3 | 44.8
GGGGTAGGAAACCACCCC (((((.(....).))))) | -30.2 | 50.7
GTCAGCCGAAAGGCCGAC (((.(((....))).))) | -21.4 | 55.8
GATATACGAAAGTAATC (((.(((....)))))) | -9.45 | 23.8
GTGTAGGGAAACCTATAC ((.((((....)))).)) | -24.8 | 38.2
CGACTGCGGAAACGCTCG (((..(((....)))))) | -12.5 | 32.7
GATCTAGTGGTAGATC ((((((....)))))) | -28 | 38
GGAGTAGGAAACTACTCC (((((((....))))))) | -46.4 | 59
GCCCAGCGAAAGCTAGGC (((.(((....))).))) | -42.3 | 54.1
GATCTCGGCAGAGATC ((((((....)))))) | -42 | 68.1

Sequence | folding enthalpy [1] [kcal/mol] | Tm [2] [°C]
GCCGACGAAAGTCAAGGC ((((((....)))..))) | -31.1 | 55.1
CGCCAGCGGAAACGCGCG (((..(((....)))))) | -23.4 | 50.6
GGGTCACGAAAGTGCCC (((.(((....)))))) | -39.9 | 58.5
GTAGCAGGAAACTGCTAC (((((((....))))))) | -32.7 | 66.2
GATCAGCCACCTGATC ((((((....)))))) | -33.8 | 49.6
GGATTCCGAAAGGATTCC (((.(((....))).))) | -35.8 | 49.7
CGGACGGAAACGTGACCG ((((((....)))..))) | -25 | 38.3
GGGCATGGAAACGTGTCC ((.((.(....).)).)) | -29 | 45
GATCCCTTTCGGGATC ((((((....)))))) | -48.2 | 60.1
GCGGAGCGAAAGCCCGGC ((.(.((....)).).)) | -10.5 | 53.5
GCACTGGGAAACTAGTGC (((((.(....).))))) | -38.9 | 53.2
GGTCCGACGAAAGTCACC (((..(((....)))))) | -14.1 | 28.4
TGTCGGAAACGACA (((((....))))) | -16.3 | 60
GATCATGATATGATC ((((((...)))))) | -31.3 | 48.4
GAAATTGCGAAAGCATTC (((..(((....)))))) | -6.33 | 23.4
GCGACACCGAAAGGTCGC (((..(((....)))))) | -34.6 | 61.1
GTCCTACGAAAGTAAGAC (((.(((....))).))) | -27.3 | 37
GATCGCCGCTGCGATC ((((((....)))))) | -38.5 | 66.9
GATCATGGTGATGATC ((((((....)))))) | -39.4 | 49
GTGGACGGAAACGTTCAC (((.(((....))).))) | -42.2 | 55
GGTGTCGAAAGACGTACC ((((((....)))..))) | -19.3 | 41.9
GATCAACCTCTTGATC ((((((....)))))) | -30.3 | 43.5
GTCCTGCGAAAGCACGAC (((.(((....))).))) | -21.4 | 42.6

Reference: the array DNA melting data of Ke et al. (doi:10.1101/2024.01.08.574731)
